Calls of active or inactive are those of the source. The calls are words filed in the database; no cut-off is given here.
Experiments:
Galactokinase [1] = target: T1, Galactokinase (Homo sapiens, UniProt P51570); assay: Inhibition of human […] at >50 uM after 30 mins by Kinase-GloTM assay
Procedure, shortened: (§1)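 GALK in vitro inhibition with IC50 determination; each value from three replicate measurements, given with standard deviation. Compounds not active below 50 μM recorded as exceeding that concentration.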

[2] = Toxicity in human primary fibroblasts; type: cell-based; conditions: fibroblast
Galactokinase [3] = target: T1, Galactokinase; assay: Inhibition of human galactokinase after 30 mins by Kinase-GloTM assay; procedure, shortened: as §1
Galactokinase [4] = target: T1, Galactokinase; assay: Inhibition of […] in human primary fibroblasts derived from GALT-deficient patients assessed as reduction in accumulation of gal-1P at 50 uM preincubated overnight prior galactose challenge measured after 4 hrs
Procedure, shortened: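 Intracellular GALK inhibition in primary fibroblasts from classic galactosemia (GALT-deficient) patients. Compound given at 50 or 100 μM. Read-out is the percent reduction of cellular gal-1P accumulation.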

[5] = Toxicity in human primary fibroblasts assessed as lethality at >= 50 uM within 1 hr; type: cell-based; conditions: fibroblast
[6] = Toxicity in human primary fibroblasts assessed as visible signs of lethality at 50 uM; type: cell-based; conditions: fibroblast

T1 sequence (P51570 whole entry): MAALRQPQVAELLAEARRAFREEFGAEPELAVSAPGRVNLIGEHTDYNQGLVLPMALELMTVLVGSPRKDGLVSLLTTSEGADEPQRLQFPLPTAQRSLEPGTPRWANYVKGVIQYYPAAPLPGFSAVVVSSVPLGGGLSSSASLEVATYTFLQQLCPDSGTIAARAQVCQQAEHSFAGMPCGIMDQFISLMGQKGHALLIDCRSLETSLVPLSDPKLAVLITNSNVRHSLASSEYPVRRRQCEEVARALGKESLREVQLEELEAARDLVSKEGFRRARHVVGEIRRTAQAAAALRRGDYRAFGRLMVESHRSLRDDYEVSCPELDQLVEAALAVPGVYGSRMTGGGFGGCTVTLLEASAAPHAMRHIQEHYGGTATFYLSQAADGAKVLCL

inhibition (Galactokinase [1]) | IC50 (Galactokinase [3]) [nM] | Compound | further results
inactive | – | CC1(C)NC(=O)C(C#N)=C(SCc2ccccc2)S1 | –
– | 50000 | N#CC1=C(SCc2ccccc2)SC(c2cccc(O)c2)NC1=O (stereo not given) | –
– | 1800 | N#CC1=C(SCc2ccccc2)SC(c2ccc(O)cc2)NC1=O (stereo not given) | –
inactive | – | N#CC1=C(SCc2ccc(O)cc2)SC2(CCC(C(=O)O)CC2)NC1=O (stereo not given) | –
– | 12000 | N#CC1=C(SCc2ccccc2)SC(c2ccccc2O)NC1=O (stereo not given) | –
– | 1200 | N#CC1=C(SCc2ccccc2)SC(c2ccc(O)cc2O)NC1=O (stereo not given) | –
– | 700 | N#CC1=C(SCc2ccccc2)SC(c2cc(O)ccc2O)NC1=O (stereo not given) | –

The remaining lines, values behind:

Compound | inhibition (Galactokinase [1]) | IC50 (Galactokinase [3]) [nM] | further results
N#CC1=C(SCc2ccccc2)SC(c2ccc(O)c(O)c2)NC1=O (stereo not given) | – | – | Activity [2]: Toxic
N#CC1=C(SCc2cccc(N3CCOCC3)c2)SC(c2cc(O)ccc2O)NC1=O (stereo not given) | – | 900 | inhibition (Galactokinase [4]): inactive
N#CC1=C(SCc2ccccc2)SC(c2ccc3c(c2)OCO3)NC1=O (stereo not given) | – | 22500 | –
CSC1=C(C#N)C(=O)NC(c2ccc(Cl)cc2Cl)S1 (stereo not given) | inactive | – | –
N#CC1=C(SCc2ccccc2)SCNC1=O | inactive | – | –
CC(=O)Oc1ccc(C2NC(=O)C(C#N)=C(SCc3ccccc3)S2)cc1OC(C)=O (stereo not given) | – | – | Activity [5]: Toxic
N#CC1=C(SCc2cccc(N3CCOCC3)c2)SC(c2ccc(O)cc2)NC1=O (stereo not given) | – | 2400 | Activity [6]: Non-toxic; inhibition (Galactokinase [4]): inactive
CCCCSC1=C(C#N)C(=O)NC(c2ccccc2O)S1 (stereo not given) | inactive | – | –
N#CC1=C(SCc2cccc(N3CCOCC3)c2)SC(c2ccc(O)c(O)c2)NC1=O (stereo not given) | – | 1200 | Activity [6]: Non-toxic; inhibition (Galactokinase [4]): 16%
COc1ccc(C2NC(=O)C(C#N)=C(SCc3ccccc3)S2)cc1 (stereo not given) | – | > 50000 | –
N#CC1=C(SCc2ccccc2)SC(c2ccc(C(=O)O)cc2)NC1=O (stereo not given) | – | – | inhibition (Galactokinase [3]): Active
CC1NC(=O)C(C#N)=C(SCc2ccccc2)S1 (stereo not given) | inactive | – | –
CSC1=C(C#N)C(=O)NC(c2ccccc2O)S1 (stereo not given) | – | – | inhibition (Galactokinase [3]): Active
